This is an account of results in PubChem BioAssay.

This is one part of the list. Results filed as inconclusive are left out. A number with no mark means an inactive call. The source made the active and inactive calls.

The target in experiment [1] is Solute carrier family 12 member 5 (Homo sapiens) (UniProt Q9H2X9). As to the kind of experiment: retest of KCC2 transport modulators without sodium – cell-based, HEK293 KCC2, thallium flux, secondary assay, confirmation (AID 1713). The settings on record: FluoZin2 fluorescence, at 10 µM, stronger effect = higher value. In outline:
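System: HEK cells expressing human KCC2 cotransporter; Buffer or medium: Na-free NMDG-Cl buffer; Also added: thallium sulfate stimulus buffer at pH 7.3; Dosing: 10 µM single dose, 0.1% DMSO; Timing: 48 min dye loading; Measured by: kinetic FluoZin2 fluorescence at 1 Hz, ex 480/em 540 nm; Read-out: baseline-normalized fluorescence slope, 10–20 s post-Tl+.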

A short description of a further experiment: PubChem AID 1714.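 Also: raw slope of fluorescence over initial fluorescence between 10 and 20 s after thallium.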 The settings on record: HEK293-KCC2 + bumetanide/ouabain, thallium flux FluoZin2; at 10 µM; stronger effect = higher value. In outline: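 Assay system: HEK cells expressing the K-Cl cotransporter KCC2; buffer or medium: HBSS-HEPES plus ouabain 0.2 mM, bumetanide 2 mM; reagent: thallium stimulus; compound dosing: 10 µM single dose; timing: 48 min dye loading; signal: FluoZin2-AM (0.5 µM) fluorescence, 480 nm ex/540 nm em, 1 Hz kinetic imaging; replication: duplicates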

The target of experiment [2] is Solute carrier family 12 member 5 (Homo sapiens) (UniProt Q9H2X9). Description: retest of KCC2 transport modulation, ouabain-free – cell-based, HEK293 KCC2, thallium flux, FluoZin2, secondary assay 2, confirmation (AID 1715;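 active = thallium flux slope more than 3 SD above or below the plate's solvent-only control mean, mostly below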;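 also: raw slope with 0.1% DMSO as baseline and bumetanide as block control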). The settings on record: HEK293-KCC2, thallium flux FluoZin2 fluorescence; at 10 µM; actives lie on both sides; F/F0 rise rate, 10–20 s post-thallium.

The nature of experiment [3]: compound effects on native HEK Tl+ uptake – HEK cells, counterscreen 1, counter-screen for KCC2 modulator project, confirmation (AID 1716;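 active = thallium flux rate significantly above the same plate's solvent-only control wells, beyond their mean plus 3 SD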). The settings on record: HEK293 parental cells, thallium flux FluoZin2, ouabain; at 10 µM; baseline-ratio fluorescence slope, 10–20 s after thallium.
The target in experiment [4] is Solute carrier family 12 member 5 (Homo sapiens) (UniProt Q9H2X9). Description: modulation of KCC2 thallium flux in HEK cells – cell-based, ouabain, retest, confirmation (AID 1717;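 active = thallium flux slope beyond 3 SD from same-plate DMSO control mean in most replicates, usually higher, sometimes lower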;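 also: slope of initial-normalized fluorescence between seconds 10 and 20 after thallium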). The settings on record: HEK293-KCC2, thallium flux FluoZin2 fluorescence, at 10 µM, bidirectional: low = inhibitor, high = activator.
A short description of experiment [5]: native HEK Tl+ uptake effects, second counter-screen – HEK cells, counterscreen 2, counter-screen for KCC2 modulator project, confirmation (AID 1718;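 active = thallium flux slope above the same plate's solvent-control mean plus 3 SD in both duplicate wells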;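 also: run without ouabain in cells lacking the KCC2 cotransporter; slope of fluorescence scaled to its starting value between 10 and 20 s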). The settings on record: HEK293 parental, thallium flux FluoZin-2 fluorescence slope; at 10 µM. In outline: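 Test system: parental HEK cells / Reagent: thallium sulfate stimulus, 12 mM in buffer, pH 7.3 / Compound: single 10 µM final compound dose, 0.1% DMSO / Timing: overnight cell culture at 37 °C, 48 min dye loading, compound before thallium / Detection: FluoZin-2 fluorescence kinetics / Read-out: rate of F/F0 rise, 10–20 s after thallium addition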
(In general: The purpose of a counterscreen is to sort out artefacts and off-target activity.)

Chain of Solute carrier family 12 member 5 (Homo sapiens) (Q9H2X9 whole entry, looked up): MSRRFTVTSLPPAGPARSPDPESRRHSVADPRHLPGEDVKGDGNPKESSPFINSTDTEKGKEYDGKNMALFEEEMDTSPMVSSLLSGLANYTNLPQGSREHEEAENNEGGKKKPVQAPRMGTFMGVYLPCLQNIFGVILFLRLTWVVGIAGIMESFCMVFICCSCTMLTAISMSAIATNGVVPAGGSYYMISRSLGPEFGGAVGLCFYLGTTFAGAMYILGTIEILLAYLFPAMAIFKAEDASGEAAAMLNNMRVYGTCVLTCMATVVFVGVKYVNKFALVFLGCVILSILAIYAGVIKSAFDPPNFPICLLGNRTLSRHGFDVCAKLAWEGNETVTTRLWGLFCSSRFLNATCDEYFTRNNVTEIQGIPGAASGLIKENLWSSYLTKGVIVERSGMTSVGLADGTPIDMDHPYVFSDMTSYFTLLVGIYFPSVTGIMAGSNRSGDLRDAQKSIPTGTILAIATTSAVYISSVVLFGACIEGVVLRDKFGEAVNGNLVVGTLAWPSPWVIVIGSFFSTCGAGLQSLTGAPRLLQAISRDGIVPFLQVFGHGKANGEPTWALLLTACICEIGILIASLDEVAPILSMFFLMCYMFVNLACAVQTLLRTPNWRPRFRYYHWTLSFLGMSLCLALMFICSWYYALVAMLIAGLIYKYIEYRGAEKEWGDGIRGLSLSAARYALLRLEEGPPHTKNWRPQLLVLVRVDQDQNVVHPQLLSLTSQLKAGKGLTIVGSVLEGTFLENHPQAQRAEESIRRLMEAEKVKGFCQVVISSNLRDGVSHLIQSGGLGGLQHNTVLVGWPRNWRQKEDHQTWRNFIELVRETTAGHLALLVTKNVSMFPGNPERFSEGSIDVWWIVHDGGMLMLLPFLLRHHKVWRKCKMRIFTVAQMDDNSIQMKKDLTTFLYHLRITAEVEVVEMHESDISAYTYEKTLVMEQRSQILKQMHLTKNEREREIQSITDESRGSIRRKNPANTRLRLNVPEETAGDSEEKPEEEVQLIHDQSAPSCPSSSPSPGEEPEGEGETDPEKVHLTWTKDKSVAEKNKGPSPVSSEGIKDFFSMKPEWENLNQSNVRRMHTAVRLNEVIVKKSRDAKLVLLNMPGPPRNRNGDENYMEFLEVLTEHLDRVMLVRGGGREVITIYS

On to `Brc1ccc(C2=CC(c3ccco3)n3ncnc3N2)cc1` (stereo not given), for which the normalised thallium flux (F/F0 slope) in experiment [1] is 0.00373 (active). Further, the normalized thallium flux in the experiment “PubChem AID 1714” is 0.00178 (active); in experiment [2] it was 0.0209 (active). Further, the thallium flux rate (normalised fluorescence) in experiment [3] is 0.00407 (active). For the same molecule, the raw Tl+ flux slope (below DMSO = inhibition, above = activation) in experiment [4] was 0.00899 (active). Besides, the thallium flux slope in experiment [5] is 0.00724 (active).
Consider `O=C(Cn1cnc2c(nnn2Cc2ccc(F)cc2)c1=O)NCc1ccc2c(c1)OCO2`, for which the normalised thallium flux (F/F0 slope) in experiment [1] was 0.0157. In addition, the normalized thallium flux in “PubChem AID 1714” is 0.00497; in experiment [2], 0.0238 (active). For the same molecule, the thallium flux rate (normalised fluorescence) in experiment [3] is 0.00772. In experiment [4], the raw Tl+ flux slope (below DMSO = inhibition, above = activation) is 0.0137. Besides, the thallium flux slope in experiment [5] was 0.0107.
In the case of `Cc1c(NC(=O)CSc2cccc3cccnc23)c(=O)n(-c2ccccc2)n1C`, the normalised thallium flux (F/F0 slope) in experiment [1] is 0.0141 (active). For the same molecule, the normalized thallium flux is 0.0374 (active) in “PubChem AID 1714” and 0.0314 in experiment [2]. Moreover, the thallium flux rate (normalised fluorescence) in experiment [3] was 0.0256 (active). Moreover, in experiment [4], the raw Tl+ flux slope (below DMSO = inhibition, above = activation) is 0.0324 (active).
For the molecule `CC(C)C1Nc2c(C(=O)O)cccc2C(Nc2ccccc2C(=O)O)C1(C)C` (stereo not given), the normalised thallium flux (F/F0 slope) in experiment [1] is 0.00578. For the same molecule, the figures for the normalized thallium flux (in the experiment “PubChem AID 1714”; in experiment [2]) were 0.00489 and 0.0236 (active), respectively. The thallium flux rate (normalised fluorescence) in experiment [3] is 0.00619 (active). The raw Tl+ flux slope (below DMSO = inhibition, above = activation) in experiment [4] is 0.0131 (active).
`COc1ccccc1/C=C/C=N/n1c(-c2ccc(Cl)cc2Cl)n[nH]c1=S`: the normalised thallium flux (F/F0 slope) in experiment [1] was 0.0112. Moreover, the normalized thallium flux in the experiment “PubChem AID 1714” was 0.0155 (active); in experiment [2], 0.0312. Besides, the thallium flux rate (normalised fluorescence) in experiment [3] was 0.0105 (active). Further, the raw Tl+ flux slope (below DMSO = inhibition, above = activation) in experiment [4] was 0.0229. In addition, the thallium flux slope in experiment [5] is 0.011.
Take `Cc1ccc(OCc2n[nH]c(=S)n2-c2ccc(C)cc2)cc1`: the normalised thallium flux (F/F0 slope) in experiment [1] was 0.0109. Further, the normalized thallium flux in “PubChem AID 1714” is 0.094 (active); in experiment [2], 0.0355. Also, the thallium flux rate (normalised fluorescence) in experiment [3] is 0.0134 (active).
On to `COc1ccc([N+](=O)[O-])cc1NC(=O)COC(=O)/C=C/c1ccco1`, for which the normalised thallium flux (F/F0 slope) in experiment [1] was 0.00867. The normalized thallium flux was 0.00651 in the experiment “PubChem AID 1714” and 0.0316 in experiment [2]. In experiment [3], the thallium flux rate (normalised fluorescence) is 0.0079. For the same molecule, the raw Tl+ flux slope (below DMSO = inhibition, above = activation) in experiment [4] was 0.0204. Besides, the thallium flux slope in experiment [5] was 0.011.
Take `O=C(Nc1nnc(-c2ccccc2)o1)c1cc(-c2cccs2)nc2ccccc12`: the normalised thallium flux (F/F0 slope) in experiment [1] was 0.0238 (active). Besides, the figures for the normalized thallium flux (in “PubChem AID 1714”; in experiment [2]) were 0.108 (active) and 0.0377, respectively. For the same molecule, the thallium flux rate (normalised fluorescence) in experiment [3] is 0.0864 (active). The raw Tl+ flux slope (below DMSO = inhibition, above = activation) in experiment [4] was 0.0747 (active). Also, in experiment [5], the thallium flux slope is 0.0185 (active).
Take `S=c1nccc(-c2cc(Cl)sc2Cl)[nH]1`: the normalised thallium flux (F/F0 slope) in experiment [1] is 0.00959. For the same molecule, the normalized thallium flux in the experiment “PubChem AID 1714” is 0.0101 (active); in experiment [2], 0.0372. The thallium flux rate (normalised fluorescence) in experiment [3] was 0.0107 (active).
In the case of `C=CCNC(=S)N/N=C/c1ccc(C)s1`, in experiment [1], the normalised thallium flux (F/F0 slope) was 0.0134 (active). Moreover, the values for the normalized thallium flux (in the experiment “PubChem AID 1714”; in experiment [2]) were 0.0311 (active) and 0.0287, respectively. Besides, in experiment [3], the thallium flux rate (normalised fluorescence) was 0.0119 (active). The raw Tl+ flux slope (below DMSO = inhibition, above = activation) in experiment [4] is 0.0521 (active).
Take `O=[N+]([O-])c1c(NCCO)cc(Sc2nc3ccccc3s2)c2nonc12`: in experiment [1], the normalised thallium flux (F/F0 slope) is 0.0147 (active). In addition, the normalized thallium flux in the experiment “PubChem AID 1714” is 0.0297 (active); in experiment [2], 0.0332. The thallium flux rate (normalised fluorescence) in experiment [3] is 0.0134 (active). For the same molecule, the raw Tl+ flux slope (below DMSO = inhibition, above = activation) in experiment [4] is 0.0556 (active). In addition, the thallium flux slope in experiment [5] was 0.0128 (active).
Take `O=C(CCC(=O)OCc1cccc(C(=O)Oc2ccccc2)c1)Nc1cccc2ccccc12`: the normalised thallium flux (F/F0 slope) in experiment [1] is 0.00618. In addition, the results for the normalized thallium flux (in “PubChem AID 1714”; in experiment [2]) were 0.00434 and 0.0284, respectively. In experiment [3], the thallium flux rate (normalised fluorescence) is 0.00695. The raw Tl+ flux slope (below DMSO = inhibition, above = activation) in experiment [4] is 0.0171. The thallium flux slope in experiment [5] was 0.00997.
In the case of `N#Cc1nc(COc2ccc(-c3ccccc3)cc2)oc1NCc1cccnc1`, in experiment [1], the normalised thallium flux (F/F0 slope) was 0.00789. Besides, the normalized thallium flux in “PubChem AID 1714” was 0.00445; in experiment [2] it was 0.029. Further, the thallium flux rate (normalised fluorescence) in experiment [3] was 0.00821. In experiment [4], the raw Tl+ flux slope (below DMSO = inhibition, above = activation) is 0.0173. Further, the thallium flux slope in experiment [5] was 0.01.
`O=c1oc2ccccc2cc1-c1cn(-c2ccccc2)c(=S)[nH]1`: the normalised thallium flux (F/F0 slope) in experiment [1] was 0.00633. The normalized thallium flux in “PubChem AID 1714” is 0.0198 (active); in experiment [2], 0.0319. Also, the thallium flux rate (normalised fluorescence) in experiment [3] was 0.0191 (active). Moreover, the raw Tl+ flux slope (below DMSO = inhibition, above = activation) in experiment [4] is 0.0289 (active). Also, the thallium flux slope in experiment [5] was 0.0141 (active).
Consider `CS(=O)(=O)c1sc(C(=O)NC(=S)Nc2ccc(OC(F)(F)F)cc2)c2c1C=CCC2`, for which the normalised thallium flux (F/F0 slope) in experiment [1] is 0.00979. The normalized thallium flux in the experiment “PubChem AID 1714” is 0.0362 (active); in experiment [2], 0.0324. The thallium flux rate (normalised fluorescence) in experiment [3] is 0.0134 (active). In experiment [4], the raw Tl+ flux slope (below DMSO = inhibition, above = activation) was 0.0498 (active).
Regarding `COc1ccc(CN2CCCCC2C)cc1OC` (stereo not given), the normalised thallium flux (F/F0 slope) in experiment [1] is 0.00901. In addition, the normalized thallium flux in the experiment “PubChem AID 1714” was 0.00633; in experiment [2], 0.0321. Moreover, the thallium flux rate (normalised fluorescence) in experiment [3] is 0.00759. Further, the raw Tl+ flux slope (below DMSO = inhibition, above = activation) in experiment [4] is 0.0191. In addition, in experiment [5], the thallium flux slope is 0.011.
`COc1ccc(-n2c(=S)[nH]c3sc4c(c3c2=O)CCc2ccccc2-4)cc1`: the normalised thallium flux (F/F0 slope) in experiment [1] was 0.0163 (active). Moreover, the normalized thallium flux in “PubChem AID 1714” is 0.0262 (active); in experiment [2], 0.0334. Also, the thallium flux rate (normalised fluorescence) in experiment [3] is 0.0162 (active). In experiment [4], the raw Tl+ flux slope (below DMSO = inhibition, above = activation) is 0.0311 (active).
For `Cc1cccc(NS(=O)(=O)c2ccc(C)c(C(N)=O)c2)c1`, the normalised thallium flux (F/F0 slope) in experiment [1] was 0.00589. For the same molecule, the normalized thallium flux was 0.00471 in the experiment “PubChem AID 1714” and 0.0297 in experiment [2]. Moreover, the thallium flux rate (normalised fluorescence) in experiment [3] was 0.00787. Besides, the raw Tl+ flux slope (below DMSO = inhibition, above = activation) in experiment [4] was 0.0187. The thallium flux slope in experiment [5] was 0.0102.
As to `COc1ccc(NC(=O)c2ccccc2[N+](=O)[O-])cc1OC`, in experiment [1], the normalised thallium flux (F/F0 slope) was 0.00704. Also, the normalized thallium flux in “PubChem AID 1714” is 0.00505; in experiment [2] it was 0.0299. The thallium flux rate (normalised fluorescence) in experiment [3] is 0.00749. The raw Tl+ flux slope (below DMSO = inhibition, above = activation) in experiment [4] was 0.0198. Further, in experiment [5], the thallium flux slope was 0.0109.
`C=CCNC(=S)NNC(=O)COc1c(Cl)cc(Cl)cc1Cl`: the normalised thallium flux (F/F0 slope) in experiment [1] is 0.0146 (active). Further, the figures for the normalized thallium flux (in “PubChem AID 1714”; in experiment [2]) were 0.0275 (active) and 0.0376, respectively. The thallium flux rate (normalised fluorescence) in experiment [3] is 0.0266 (active). Besides, the raw Tl+ flux slope (below DMSO = inhibition, above = activation) in experiment [4] is 0.03 (active).
Regarding `Cc1nnc(SC(C(=O)Nc2cc(Cl)cc(Cl)c2)c2ccccc2)[nH]c1=O` (stereo not given), the normalised thallium flux (F/F0 slope) in experiment [1] was 0.00885. Also, the values for the normalized thallium flux (in “PubChem AID 1714”; in experiment [2]) were 0.00559 and 0.0302, respectively. Further, in experiment [3], the thallium flux rate (normalised fluorescence) is 0.00486 (active). In addition, in experiment [4], the raw Tl+ flux slope (below DMSO = inhibition, above = activation) was 0.0159 (active).
